In the library only some 1.9% were active in any assay of this set; here they are far more common.
SENP1 inh = human SENP1 catalytic domain inhibitors, primary screen, biochemical, FRET, uHTS | recombinant SENP1 catalytic domain, CyPet-SUMO1-YPet FRET cleavage | inhibition, % at 10 µM | hit rate 0.21% among 360,000;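 active means inhibition at least 30% at 10 µM, raw YFP signal under a set limit, fluorescence ratio 0.5 to 1.5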;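 further: 0% = enzyme with DMSO and 100% = no enzyme wells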
Target sequence (Q9P0U3 419-644 limits assumed): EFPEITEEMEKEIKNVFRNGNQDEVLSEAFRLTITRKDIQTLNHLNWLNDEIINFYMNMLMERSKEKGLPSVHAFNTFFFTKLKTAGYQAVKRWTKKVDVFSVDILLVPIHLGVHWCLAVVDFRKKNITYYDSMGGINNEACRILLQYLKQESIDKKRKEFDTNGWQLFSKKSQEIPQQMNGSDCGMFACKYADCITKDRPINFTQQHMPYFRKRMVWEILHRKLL
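Test system: human SENP1 catalytic domain; medium: Tris pH 8 buffer plus EDTA, NaCl, BME, BSA, NP40, catalase; incubation: 50 min reaction at room temperature; technique: FRET, CFP and YFP emission; controls: no-enzyme low control and enzyme-plus-DMSO high control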
ADAM17 inh = ADAM17 inhibitors, primary screen, biochemical, QFRET; inhibition, % at 6.95 µM; recombinant ADAM17, EDANS/DABCYL FRET peptide cleavage; hit rate 0.83% among 370,000;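 active means inhibition above the mean of compounds lying between control limits plus 3 SD, set per campaign, cut at about 8.5% in these data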;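 further: 0% = DMSO-only wells as the low control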
ADAM10 inh = human ADAM10 inhibitors, primary screen, biochemical, QFRET, HTS; Disintegrin and metalloproteinase domain-containing protein 10 (Homo sapiens), O14672; recombinant ADAM10, EDANS/DABCYL FRET peptide cleavage, 3 h; hit rate 0.62% among 370,000; inhibition, % at 7 µM;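 active means inhibition above a per-campaign cutoff equal to the mean of compounds falling between control-based bounds plus 3 SD, cut at about 20% in these data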;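 further: 0% = DMSO wells while the 100% control is not disclosed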
FAS TE block = FAS thioesterase domain inhibitors, primary screen, biochemical, fluorescence intensity, uHTS; inhibition, % at 15 µM; recombinant FAS-TE, OMFH fluorogenic substrate, fluorescence endpoint; Fatty acid synthase (Homo sapiens), P49327; hit rate 0.67% among 360,000;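 active means compounds whose normalised, plate-corrected inhibition of enzyme fluorescence in the single-dose primary screen is 50% or more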;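 further: 0% = DMSO with enzyme and 100% = substrate without enzyme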
SENP1 conf = human SENP1 catalytic domain inhibitors, confirmation, biochemical, FRET endpoint, single concentration; shares compounds with SENP1 inh; recombinant SENP1, CyPet-SUMO1-YPet FRET cleavage; inhibition, % at 10 µM; hit rate 34% among 520; AID 651678, 2012; in the data active means inhibition mostly above about 35%, no sharp cut-off; inactive means mostly below about 32%;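 further: 0% = enzyme with DMSO and 100% = no enzyme control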
SENP1 kinetic = human SENP1 catalytic domain inhibitors, confirmation, biochemical, kinetic FRET, single concentration. inhibition, % at 10 µM. hit rate 26% among 520. shares compounds with SENP1 inh. recombinant SENP1, CyPet-SUMO1-YPet FRET kinetic cleavage. AID 651690, 2012; in the data active means inhibition mostly above about 32%, no sharp cut-off; inactive means mostly below about 29%;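 further: 0% = DMSO with enzyme and 100% = no enzyme substrate only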
Starred values were filed as active, the others as inactive.

Results for NC(=S)c1cc2cc(Br)ccc2oc1=O ?
SENP1 inh: 45*; ADAM17 inh: -4; ADAM10 inh: -6; FAS TE block: -2; SENP1 conf: 67*; SENP1 kinetic: 51*

What do the screens show for `COc1ccc(-c2noc(CNC(=O)c3ccc4c(c3)OCO4)n2)cc1`?
SENP1 inh: -1; ADAM17 inh: 2; ADAM10 inh: -3; FAS TE block: 4

What do the screens show for `O=[N+]([O-])c1ccc2[nH]c(O)c(N=Nc3ccc(F)cc3)c2c1`?
SENP1 inh: 56*; ADAM17 inh: -2; ADAM10 inh: 1; FAS TE block: -7; SENP1 conf: 10; SENP1 kinetic: 5

How did CC(=O)Oc1ccc(N2C(=O)C3C(C2=O)C(C(=O)c2ccc(Cl)cc2)N2CCCC32)cc1 (configuration not stated) do in these assays?
SENP1 inh: 61*; ADAM17 inh: -14; ADAM10 inh: -35; FAS TE block: 4; SENP1 conf: 86*; SENP1 kinetic: 45*

How did O=C(NCCN1CCC(Cc2ccccc2)CC1)C1CCCN(S(=O)(=O)c2ccc([N+](=O)[O-])cc2)C1 (configuration not stated) do in these assays?
ADAM17 inh: -2; ADAM10 inh: -9

What do the screens show for `COc1ccc([C@H]2CC(=O)C=C(c3cccc(Cl)c3O)C2)cc1OC`?
SENP1 inh: 33*; ADAM17 inh: 3; ADAM10 inh: 2; FAS TE block: -1; SENP1 conf: 74*; SENP1 kinetic: 62*

What do the screens show for `COCCCN1C(=O)[C@H](CC(=O)NCc2cccc3ccccc23)[C@]2(C(=O)OC)CCCCC=C12`?
ADAM17 inh: 1; ADAM10 inh: 1

How did O=C(COC(=O)c1ccc([N+](=O)[O-])cc1)NCCC1=CCCCC1 do in these assays?
SENP1 inh: 2; ADAM17 inh: -2; ADAM10 inh: -5; FAS TE block: 38

How did O=C(Cc1n[nH]c(=O)[nH]c1=O)N/N=C/c1c(O)ccc2ccccc12 do in these assays?
SENP1 inh: 39*; ADAM17 inh: -6; ADAM10 inh: -4; FAS TE block: -4; SENP1 conf: -18; SENP1 kinetic: 21

What do the screens show for `CC1(C)CC(=O)C=C(c2ccc(-c3ccc4[nH]ccc4c3)cc2)C1=O`?
SENP1 inh: 29*; ADAM17 inh: 5; ADAM10 inh: 13; FAS TE block: 18; SENP1 conf: 25; SENP1 kinetic: 12

Results for CCOC(=O)[C@@]12CCC3=C1N(CCC3)C(=O)[C@H](CC(=O)N1CCOCC1)C2 ?
ADAM17 inh: -5; ADAM10 inh: -11

How did Cc1cccc(N(C)S(=O)(=O)c2nnc(NC(=O)c3ccco3)s2)c1 do in these assays?
SENP1 inh: -1; ADAM17 inh: -3; ADAM10 inh: -7; FAS TE block: -4

Results for O=C(Nc1ccccc1)OCCN1C(=O)CCC12CCC(c1ccccc1)CC2 (configuration not stated) ?
ADAM17 inh: -1; ADAM10 inh: 0

How did O=C(N1CCOCC1)N1CCC(n2nnc3cc(F)ccc32)CC1 do in these assays?
SENP1 inh: 30*; ADAM17 inh: 0; ADAM10 inh: -3; FAS TE block: -9; SENP1 conf: 29; SENP1 kinetic: 14

How did COc1ccc2[nH]c3c(c2c1)CCN1C(=O)C(CC(=O)NCCN2CCOCC2)C[C@H](C(=O)N2CCOCC2)[C@@]31CCC1CCCC1 (some centres not stated) do in these assays?
SENP1 inh: 1; ADAM17 inh: 3; ADAM10 inh: -5; FAS TE block: 44

What do the screens show for `CCN1CCN(Cc2ccc(NC(=O)c3cccc(-c4ccc5nc(NC(=O)C6CC6)sc5n4)c3)cc2C(F)(F)F)CC1`?
ADAM17 inh: -1; ADAM10 inh: -22

How did CNC(=S)N/N=C/c1c(C(=O)OC)cnn1-c1ccc(Cl)cc1 do in these assays?
ADAM17 inh: -1; ADAM10 inh: -3

Screens (PubChem BioAssay)
